Assay results from ChEMBL document CHEMBL4130578, “Synthesis, biological evaluation and structure-activity relationship studies of hederacolchiside E and its derivatives as potential anti-Alzheimer agents” (Eur J Med Chem, 2018).
Activity calls are given as the source filed them. No cut-off for these calls is given here.

Experiments:
PC-12 [1] = test: Cytoprotection against H2O2-induced cell injury in rat PC12 cells assessed as increase in cell viability at 1 to 50 uM preincubated for 12 hrs followed by H2O2 addition measured after 12 hrs by MTT assay; assay type: functional, cell-based
How it was run: (§1)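 PC12 cells grown in RPMI-1640 with 15% FBS and penicillin/streptomycin, subcultured every 2 days and cultured 8 days before use. Cells seeded at 1 × 10^4/well, after 12 h pretreated with compound 12 h, then exposed to 200 µM H2O2 for 12 h. MTT added for 4 h, formazan dissolved in DMSO, OD 490 nm read. Viability given as % of untreated control, mean ± SD, n = 3, ANOVA with Dunnett's test.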

PC-12 [2] = test: Cytoprotection against amyloid beta (1 to 42)-induced cell injury in rat PC12 cells assessed as cell viability at 10 uM preincubated for 12 hrs followed by amyloid beta (1 to 42) addition measured after 12 hrs by MTT assay (reference value: 55.3 +/- 1.5%); assay type: functional; conditions: read-out: Activity
PC-12 [3] = test: Cytoprotection against amyloid beta (1 to 42)-induced cell injury in rat PC12 cells assessed as cell viability at 50 uM preincubated for 12 hrs followed by amyloid beta (1 to 42) addition measured after 12 hrs by MTT assay (reference value: 55.3 +/- 1.5%); assay type: functional; conditions: read-out: Activity
PC-12 [4] = test: Cytoprotection against H2O2-induced cell injury in rat PC12 cells assessed as increase in cell viability at 20 uM preincubated for 12 hrs followed by H2O2 addition measured after 12 hrs by MTT assay; assay type: functional, cell-based; how it was run: as §1

SMILES: C[C@@H]1O[C@@H](O[C@H]2[C@H](O[C@H]3CC[C@]4(C)[C@H]5CC=C6[C@@H]7CC(C)(C)CC[C@]7(C(=O)O[C@@H]7O[C@H](CO)[C@@H](O[C@@H]8O[C@@H](C)[C@H](O)[C@@H](O)[C@H]8O)[C@H](O)[C@H]7O)CC[C@@]6(C)[C@]5(C)CC[C@H]4C3(C)C)OC[C@H](O[C@@H]3O[C@H](CO)[C@@H](O)[C@H](O)[C@H]3O)[C@@H]2O)[C@H](O)[C@H](O)[C@H]1O
- Activity (PC-12 [1]): Active
- viability at 10 µM (PC-12 [2]): 59.3%
- viability at 50 µM (PC-12 [3]): 63.3%

SMILES: CC1=NN(c2ccccc2)C(=O)C1
- Activity (PC-12 [4]): Active
